Test results from ChEMBL document CHEMBL1221219, “Selective blockade of 2-arachidonoylglycerol hydrolysis produces cannabinoid behavioral effects” (Nat Chem Biol, 2009).
Active and inactive are the calls of the source.

Columns and labels:
[1] = molecular target: T1, Diacylglycerol lipase-alpha (Homo sapiens) (UniProt Q9Y4D2); test: Inhibition of recombinant DAGLalpha expressed in HEK293 cells assessed as hydrolysis of 1-stearoyl-2-arachidonoyl-glycerol to 2-AG at 25 uM after 30 mins by LC-MS method; format: cell-based
T1 sequence (whole entry): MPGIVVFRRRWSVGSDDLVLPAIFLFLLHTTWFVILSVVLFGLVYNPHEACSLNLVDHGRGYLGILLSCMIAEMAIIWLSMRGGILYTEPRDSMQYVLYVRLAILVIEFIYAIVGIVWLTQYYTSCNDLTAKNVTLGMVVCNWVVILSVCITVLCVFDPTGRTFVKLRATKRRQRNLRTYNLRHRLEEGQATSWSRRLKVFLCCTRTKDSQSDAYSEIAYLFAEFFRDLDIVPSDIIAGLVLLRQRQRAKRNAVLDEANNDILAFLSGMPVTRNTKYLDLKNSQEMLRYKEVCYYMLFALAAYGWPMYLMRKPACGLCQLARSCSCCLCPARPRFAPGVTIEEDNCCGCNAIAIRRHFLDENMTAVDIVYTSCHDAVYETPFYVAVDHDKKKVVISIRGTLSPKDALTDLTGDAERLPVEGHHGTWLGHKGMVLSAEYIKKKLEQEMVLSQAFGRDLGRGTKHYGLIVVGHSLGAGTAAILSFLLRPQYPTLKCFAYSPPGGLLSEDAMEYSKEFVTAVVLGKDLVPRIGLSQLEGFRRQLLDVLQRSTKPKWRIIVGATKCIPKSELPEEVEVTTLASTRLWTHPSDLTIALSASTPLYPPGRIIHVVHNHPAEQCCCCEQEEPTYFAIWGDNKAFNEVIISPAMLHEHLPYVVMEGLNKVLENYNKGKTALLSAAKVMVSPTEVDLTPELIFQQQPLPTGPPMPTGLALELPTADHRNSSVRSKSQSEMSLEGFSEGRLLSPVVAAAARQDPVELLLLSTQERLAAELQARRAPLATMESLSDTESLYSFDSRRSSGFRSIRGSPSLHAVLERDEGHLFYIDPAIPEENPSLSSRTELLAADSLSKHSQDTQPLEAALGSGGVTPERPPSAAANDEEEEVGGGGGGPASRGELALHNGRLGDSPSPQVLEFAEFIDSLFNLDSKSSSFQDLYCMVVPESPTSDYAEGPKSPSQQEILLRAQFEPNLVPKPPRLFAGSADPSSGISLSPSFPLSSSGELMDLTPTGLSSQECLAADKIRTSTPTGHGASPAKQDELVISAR

[2] = molecular target: T2, Cytosolic phospholipase A2 (Homo sapiens) (UniProt P47712); test: Inhibition of recombinant cPLA2 4a expressed in HEK293 cells at 20 uM by radiolabeled TLC assay; format: cell-based
T2 sequence (whole entry): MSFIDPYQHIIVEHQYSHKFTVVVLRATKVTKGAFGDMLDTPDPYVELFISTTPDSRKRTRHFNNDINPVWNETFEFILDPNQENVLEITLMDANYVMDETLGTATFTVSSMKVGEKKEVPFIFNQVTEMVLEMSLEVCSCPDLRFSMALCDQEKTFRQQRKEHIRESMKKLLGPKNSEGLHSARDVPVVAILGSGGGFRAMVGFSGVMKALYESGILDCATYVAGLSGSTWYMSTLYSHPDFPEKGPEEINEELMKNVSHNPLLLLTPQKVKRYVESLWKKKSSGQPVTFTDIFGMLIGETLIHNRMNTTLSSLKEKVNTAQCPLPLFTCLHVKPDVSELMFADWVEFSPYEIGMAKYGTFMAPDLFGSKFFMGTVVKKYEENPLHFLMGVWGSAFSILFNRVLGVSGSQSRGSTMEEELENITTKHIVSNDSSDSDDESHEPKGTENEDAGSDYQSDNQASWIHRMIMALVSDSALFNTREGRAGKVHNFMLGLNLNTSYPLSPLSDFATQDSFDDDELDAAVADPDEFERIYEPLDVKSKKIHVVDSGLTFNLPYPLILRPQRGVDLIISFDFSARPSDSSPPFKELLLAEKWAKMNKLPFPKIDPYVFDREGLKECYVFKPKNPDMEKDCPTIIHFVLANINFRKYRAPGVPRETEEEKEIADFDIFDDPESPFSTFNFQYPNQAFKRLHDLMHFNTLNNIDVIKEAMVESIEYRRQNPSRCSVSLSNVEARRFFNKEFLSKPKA

[3] = tested on: Mus musculus; test: Inhibition of PLA2G7 in C57B1/6J mouse brain membrane at 16 mg/kg, ip after 4 hrs by competitive activity-based protein profiling-MudPIT method; format: functional, organism-based; parameters: dose 16 mg/kg
How it was run: (§1)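 After i.p. dosing in 4:1 PEG300:Tween80, male C57Bl/6J mice were killed at 4 h. Brain membrane proteomes from treated and vehicle mice were labelled with FP-biotin. Labelled proteins were enriched on avidin, digested on-bead with trypsin and analysed by multidimensional LC-MS. Proteins were identified by SEQUEST, and dosed samples were compared with vehicle.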

[4] = tested on: Mus musculus; test: Inhibition of CTHA in C57B1/6J mouse brain membrane at 16 mg/kg, ip after 4 hrs by competitive activity-based protein profiling-MudPIT method; format: functional, organism-based; parameters: dose 16 mg/kg
How it was run: (§2)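 Mice were dosed 16 mg kg^-1 i.p. or vehicle and killed at 4 h. Brain membrane proteomes were labelled with FP-biotin, avidin-enriched, trypsin-digested on bead, analysed by multidimensional LC-MS and identified by SEQUEST.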

[5] = tested on: Mus musculus; test: Inhibition of DPP8 in C57B1/6J mouse brain membrane at 16 mg/kg, ip after 4 hrs by competitive activity-based protein profiling-MudPIT method; format: functional, organism-based; parameters: dose 16 mg/kg; how it was run: as §2
[6] = tested on: Mus musculus; test: Inhibition of NTE in C57B1/6J mouse brain membrane at 16 mg/kg, ip after 4 hrs by competitive activity-based protein profiling-MudPIT method; format: functional, organism-based; parameters: dose 16 mg/kg; how it was run: as §1
[7] = tested on: Mus musculus; test: Inhibition of ABHD11 in C57B1/6J mouse brain membrane at 16 mg/kg, ip after 4 hrs by competitive activity-based protein profiling-MudPIT method; format: functional, organism-based; parameters: dose 16 mg/kg; how it was run: as §2
[8] = tested on: Mus musculus; test: Inhibition of PAFAH-1Bg in C57B1/6J mouse brain membrane at 16 mg/kg, ip after 4 hrs by competitive activity-based protein profiling-MudPIT method; format: functional, organism-based; parameters: dose 16 mg/kg; how it was run: as §1
[9] = tested on: Mus musculus; test: Change in palmitic acid in intraperitoneally dosed C57B1/6J mouse brain by LC-MS; format: functional, organism-based
How it was run: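 Male C57Bl/6J mice given 4, 8, 16 or 40 mg kg^-1 i.p. in 4:1 PEG300:Tween80 at 4 μl g^-1, or vehicle, and killed after 4 h. Whole-brain lipids were quantified by LC-MS.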

[10] = tested on: Mus musculus; test: Antinociceptive activity against C57B1/6J mouse at assessed as latency in reaction time required for thermal stimulus-induced tail flicking at 16 mg/kg, ip after 2 hrs; format: functional, organism-based; parameters: dose 16 mg/kg
How it was run: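 Tail immersion assay of thermal pain in male C57Bl/6J mice, 6-8 weeks. Dose 16 mg kg^-1 i.p. in 4:1 v/v PEG300:Tween80 at 4 μl g^-1, with vehicle controls.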

[11] = tested on: Mus musculus; test: Antinociceptive activity against formalin-induced pain in C57B1/6J mouse assessed as paw lifting or licking during early phase (0 to 10 mins) at 40 m/kg, po administered 2 hrs before formalin challenge pretreated with rimonabant; format: functional, organism-based
[12] = tested on: Mus musculus; test: Inhibition of JZL184 induced immobility in C57B1/6J mouse at 16 mg/kg, ip; format: functional, organism-based; parameters: dose 16 mg/kg

O=C(Oc1ccc([N+](=O)[O-])cc1)N1CCC(C(O)(c2ccc3c(c2)OCO3)c2ccc3c(c2)OCO3)CC1
inactive: inhibition [1] | inhibition [2] | inhibition [3] | inhibition [4] | inhibition [5] | inhibition [6] | inhibition [7] | inhibition [8] | Activity [9] | Activity [11]
active: Activity [10] | inhibition [12]
